Assay results from different studies.
Technique: competition with immobilised ligand
RPS6KA1 C-terminal kinase domain: Ribosomal protein S6 kinase alpha-1, C-terminal kinase domain (RPS6KA1, Homo sapiens, UniProt Q15418)
RPS6KA1 N-terminal kinase domain: Ribosomal protein S6 kinase alpha-1, N-terminal kinase domain (RPS6KA1, Homo sapiens, UniProt Q15418)

C[C@@H]1CCN(c2nccc(-c3cnn4ncccc34)n2)C1
remaining binding (RPS6KA1 C-terminal kinase domain; binding; 1 µM): 47%

FC(F)(F)Oc1cccc(-c2cnc3ccc(-c4ccncc4)nn23)c1
remaining binding (RPS6KA1 C-terminal kinase domain; binding; 5 µM): 41%

O=C(NCCCC1CCCCC1)c1ccc(CNC(=O)c2cnn(-c3ccccc3)c2C(F)(F)F)cc1
remaining binding (RPS6KA1 N-terminal kinase domain; cell-free assay; 0.1 µM): 100%

CN(CCCC(F)(F)F)c1nccc(-c2cnn3ncccc23)n1
remaining binding (RPS6KA1 C-terminal kinase domain; binding; 1 µM): 100%

CCS(=O)(=O)c1cc2cc(C[C@@](O)(CC(C)(C)c3ccc(F)cc3C(N)=O)C(F)(F)F)[nH]c2cn1
remaining binding (RPS6KA1 N-terminal kinase domain; cell-free assay; 1 µM): 100%

O=C(NCCCN1CCOCC1)c1ccc(Nc2nccc(-c3cc4ccccc4s3)n2)cc1
remaining binding (RPS6KA1 C-terminal kinase domain; binding; 1 µM): 54%

CN(C)c1ncc(F)c(-c2cnn3ncccc23)n1
remaining binding (RPS6KA1 C-terminal kinase domain; binding; 1 µM): 100%

O=C(NCCCN1CCOCC1)c1ccc(Nc2ncc(Cl)c(-c3ccc(Cl)s3)n2)cc1
remaining binding (RPS6KA1 N-terminal kinase domain; binding; 1 µM): 55%

CNC(=O)c1ccc(Nc2ncc(C(F)(F)F)c(NCc3nccnc3N(C)S(C)(=O)=O)n2)cc1
remaining binding (RPS6KA1 C-terminal kinase domain; cell-free assay; 0.1 µM): 71%

C[C@@H](c1ccc(-n2cnc3c(N)ncnc32)cc1)N1CCc2nn(C)c(Cc3ccccc3)c2C1=O
remaining binding (RPS6KA1 C-terminal kinase domain; binding; 0.1 µM): 100%

COc1cnc(Nc2cccc(S(N)(=O)=O)c2)nc1N1CCN(c2ccccc2)CC1
remaining binding (RPS6KA1 N-terminal kinase domain; binding; 1 µM): 100%

O=C(NS(=O)(=O)c1ccc(NCC2CCOCC2)c([N+](=O)[O-])c1)c1ccc(N2CCN(Cc3ccc(C(F)(F)F)cc3-c3ccc(Cl)cc3)CC2)cc1Oc1cnc2[nH]ccc2c1
remaining binding (RPS6KA1 N-terminal kinase domain; cell-free assay; 1 µM): 95%

Cc1cnn2ncc(-c3ccnc(N(C)C)n3)c2c1
remaining binding (RPS6KA1 N-terminal kinase domain; binding; 1 µM): 100%

O=C(NCc1ncc(C(F)(F)F)cc1Cl)c1ccc2c(c1)C1(CCS(=O)(=O)CC1)[C@H](C1CC1)N2S(=O)(=O)c1ccc(F)cc1
remaining binding (RPS6KA1 C-terminal kinase domain; cell-free assay; 1 µM): 99%

Nc1ncc2c(n1)-c1c([nH]c3ccc(C#CC4CC4)cc13)CCCC2
remaining binding (RPS6KA1 N-terminal kinase domain; binding; 1 µM): 90%

O=C(c1ccc(Nc2nccc(-c3cc4ccccc4s3)n2)cc1)N1CCC(N2CCCC2)CC1
remaining binding (RPS6KA1 N-terminal kinase domain; binding; 1 µM): 100%

COc1cnc(Nc2cccc(S(N)(=O)=O)c2)nc1N1CCN(c2ccccc2)C(=O)C1
remaining binding (RPS6KA1 C-terminal kinase domain; binding; 1 µM): 92%

c1cnn2ncc(-c3ccnc(N4CCC45COC5)n3)c2c1
remaining binding (RPS6KA1 N-terminal kinase domain; binding; 1 µM): 90%

O=C(Nc1c[nH]nc1C(=O)NC1CCNCC1)c1cc(F)cc(F)c1
remaining binding (RPS6KA1 C-terminal kinase domain; binding; 1 µM): 100%

N[C@@H]1CCN(c2nccc(-c3cnn4ncccc34)n2)C1
remaining binding (RPS6KA1 C-terminal kinase domain; binding; 1 µM): 100%

C[C@@H]1CN(c2cc(-c3n[nH]c4ccc(OC5(C)CC5)cc34)ncn2)C[C@H](C)O1
remaining binding (RPS6KA1 N-terminal kinase domain; cell-free assay; 0.1 µM): 97%
